These results are taken from ChEMBL document CHEMBL1157475, “Selective influence on contextual memory: physiochemical properties associated with selectivity of benzodiazepine ligands at GABAA receptors containing the alpha5 subunit” (J Med Chem, 2008).

Calls of active or inactive are those of the source. The calls are words filed in the database; no cut-off is given here.

Assay [1] has as its system Mus musculus. The assay can be described thus: Effect on spontaneous locomotor activity in C57BL/6J mouse at 30 mg/kg, ip by automated assessment. The format is functional. Conditions: route intraperitoneal. The procedure, abridged:
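Male C57Bl/6 mice given 30 mg/kg ip, compared with vehicle-injected mice. Spontaneous locomotor activity was recorded automatically over a 40 min observation period after injection.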

For assay [2], the system named is Mus musculus. The assay can be described thus: Impairment of contextual memory in C57BL/6J mouse at 30 mg/kg, ip. Format: functional, organism-based. More on the design: dose 30 mg/kg. A digest of the protocol:
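Male C57Bl/6 mice aged 7–12 weeks, given an ip injection in 0.9% saline containing 2.5% encapsin, 20 min before training. Training was 4 min in the chamber, then three 33 s tones (85 dB, 2.9 kHz), each ending in a 0.75 mA shock for 3 s, 1 min apart. Twenty-four hours later, freezing was scored during a 4 min context test without shock.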

In assay [3] the target is T1, Gamma-aminobutyric acid receptor subunit alpha-3 (Homo sapiens, UniProt P18507+P28472+P34903).
T1 sequence (P34903 whole entry): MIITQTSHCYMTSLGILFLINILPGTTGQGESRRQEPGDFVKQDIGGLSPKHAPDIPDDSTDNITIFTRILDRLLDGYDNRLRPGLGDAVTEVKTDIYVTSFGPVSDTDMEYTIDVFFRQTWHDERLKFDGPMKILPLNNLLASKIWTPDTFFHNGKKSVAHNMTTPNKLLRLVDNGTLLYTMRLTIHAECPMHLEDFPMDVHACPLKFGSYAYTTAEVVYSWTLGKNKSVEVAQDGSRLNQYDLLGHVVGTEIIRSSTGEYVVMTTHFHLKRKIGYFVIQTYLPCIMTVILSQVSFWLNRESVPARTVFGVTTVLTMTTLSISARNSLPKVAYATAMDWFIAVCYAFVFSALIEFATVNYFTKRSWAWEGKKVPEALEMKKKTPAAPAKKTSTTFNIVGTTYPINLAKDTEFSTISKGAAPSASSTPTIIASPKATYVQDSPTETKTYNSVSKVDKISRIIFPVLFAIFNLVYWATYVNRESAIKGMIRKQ
The assay can be described thus: Binding affinity to GABAA alpha-3-beta-3-gamma-2 receptor.

For assay [4], the target named is T2, GABA-A receptor; alpha-6/beta-3/gamma-2 (Homo sapiens, UniProt P18507+P28472+Q16445). The assay is described as follows: Binding affinity to GABAA alpha-6-beta-3-gamma-2 receptor. The format is protein-complex assay.
Assay [5] addresses T3, GABA A receptor alpha-4/beta-3/gamma-2 (Homo sapiens, UniProt P18507+P28472+P48169). The assay is described as follows: Binding affinity to GABAA alpha-4-beta-3-gamma-2 receptor. Format: protein-complex assay.
In assay [6] the target is T4, GABA-A receptor; alpha-5/beta-3/gamma-2 (Homo sapiens, UniProt P18507+P28472+P31644).
T4 sequence (P18507 whole entry): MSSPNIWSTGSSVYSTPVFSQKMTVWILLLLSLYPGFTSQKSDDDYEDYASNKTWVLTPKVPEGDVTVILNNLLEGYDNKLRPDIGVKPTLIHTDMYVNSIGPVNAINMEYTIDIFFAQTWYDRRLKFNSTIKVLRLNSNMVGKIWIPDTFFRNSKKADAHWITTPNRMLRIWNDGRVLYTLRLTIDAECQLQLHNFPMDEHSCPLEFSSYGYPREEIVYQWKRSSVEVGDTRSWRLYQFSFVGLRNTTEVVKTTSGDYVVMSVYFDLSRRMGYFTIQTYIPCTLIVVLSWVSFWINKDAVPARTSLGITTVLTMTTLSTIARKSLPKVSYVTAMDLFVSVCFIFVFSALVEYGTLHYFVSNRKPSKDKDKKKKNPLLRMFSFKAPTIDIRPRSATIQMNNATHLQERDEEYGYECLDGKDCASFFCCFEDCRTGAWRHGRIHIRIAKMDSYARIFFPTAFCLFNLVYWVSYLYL
T4 sequence (P28472 whole entry): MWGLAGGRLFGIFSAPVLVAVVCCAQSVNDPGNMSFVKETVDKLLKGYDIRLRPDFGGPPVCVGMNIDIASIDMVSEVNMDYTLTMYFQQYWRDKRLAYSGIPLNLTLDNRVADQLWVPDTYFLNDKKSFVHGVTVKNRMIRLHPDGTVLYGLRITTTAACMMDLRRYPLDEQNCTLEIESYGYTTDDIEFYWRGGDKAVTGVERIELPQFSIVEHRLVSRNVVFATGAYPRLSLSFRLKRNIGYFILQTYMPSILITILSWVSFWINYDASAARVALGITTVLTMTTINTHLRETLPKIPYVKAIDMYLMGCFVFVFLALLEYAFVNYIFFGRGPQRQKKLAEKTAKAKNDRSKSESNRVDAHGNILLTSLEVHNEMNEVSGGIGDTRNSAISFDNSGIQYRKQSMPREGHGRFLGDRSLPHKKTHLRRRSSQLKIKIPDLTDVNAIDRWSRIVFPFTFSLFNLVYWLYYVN
T4 sequence (P31644 whole entry): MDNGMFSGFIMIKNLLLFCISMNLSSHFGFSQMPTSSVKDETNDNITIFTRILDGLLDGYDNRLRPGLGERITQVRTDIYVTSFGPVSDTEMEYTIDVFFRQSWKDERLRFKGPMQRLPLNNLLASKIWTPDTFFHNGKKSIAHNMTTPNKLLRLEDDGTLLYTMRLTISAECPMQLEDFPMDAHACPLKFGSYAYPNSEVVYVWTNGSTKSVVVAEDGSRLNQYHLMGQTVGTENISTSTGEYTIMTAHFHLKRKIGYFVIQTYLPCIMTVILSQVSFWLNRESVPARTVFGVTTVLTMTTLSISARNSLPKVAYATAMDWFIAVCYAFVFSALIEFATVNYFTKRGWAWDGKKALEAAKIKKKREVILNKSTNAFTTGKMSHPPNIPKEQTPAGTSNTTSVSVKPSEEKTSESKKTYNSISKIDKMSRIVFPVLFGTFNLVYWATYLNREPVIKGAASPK
The assay can be described thus: Binding affinity to GABAA alpha-5-beta-3-gamma-2 receptor. Format: protein-complex assay.

Assay [7] deals with T5, GABA-A receptor; alpha-2/beta-3/gamma-2 (Homo sapiens, UniProt P18507+P28472+P47869).
T5 sequence (P18507 whole entry): T4 sequence (P18507 whole entry)
T5 sequence (P28472 whole entry): T4 sequence (P28472 whole entry)
T5 sequence (P47869 whole entry): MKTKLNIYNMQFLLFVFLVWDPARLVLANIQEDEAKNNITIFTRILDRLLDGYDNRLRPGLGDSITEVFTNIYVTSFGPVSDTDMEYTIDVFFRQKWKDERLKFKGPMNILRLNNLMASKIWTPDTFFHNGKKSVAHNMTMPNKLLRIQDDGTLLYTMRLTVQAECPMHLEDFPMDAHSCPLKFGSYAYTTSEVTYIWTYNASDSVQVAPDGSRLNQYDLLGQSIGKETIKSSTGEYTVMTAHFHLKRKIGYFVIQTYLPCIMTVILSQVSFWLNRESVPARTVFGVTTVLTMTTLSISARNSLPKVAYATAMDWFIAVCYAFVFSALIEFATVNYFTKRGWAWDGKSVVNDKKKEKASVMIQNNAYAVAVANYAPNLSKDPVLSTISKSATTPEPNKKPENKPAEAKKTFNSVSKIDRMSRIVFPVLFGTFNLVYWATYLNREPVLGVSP
The assay is described as follows: Binding affinity to GABAA alpha-2-beta-3-gamma-2 receptor.

Assay [8] deals with T6, GABA-A receptor; alpha-1/beta-3/gamma-2 (Homo sapiens, UniProt P14867+P18507+P28472).
T6 sequence (P14867 whole entry): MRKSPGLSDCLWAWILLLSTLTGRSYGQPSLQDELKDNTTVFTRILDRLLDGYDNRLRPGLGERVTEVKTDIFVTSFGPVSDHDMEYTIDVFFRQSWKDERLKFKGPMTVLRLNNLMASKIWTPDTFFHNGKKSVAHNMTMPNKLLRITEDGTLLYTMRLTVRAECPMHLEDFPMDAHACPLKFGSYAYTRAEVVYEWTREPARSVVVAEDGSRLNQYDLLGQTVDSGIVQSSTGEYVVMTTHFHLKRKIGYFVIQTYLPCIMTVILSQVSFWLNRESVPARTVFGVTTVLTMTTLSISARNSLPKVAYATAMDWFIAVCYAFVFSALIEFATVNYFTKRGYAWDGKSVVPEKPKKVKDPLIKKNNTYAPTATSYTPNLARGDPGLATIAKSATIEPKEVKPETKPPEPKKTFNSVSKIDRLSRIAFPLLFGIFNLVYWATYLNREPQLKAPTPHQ
T6 sequence (P18507 whole entry): T4 sequence (P18507 whole entry)
T6 sequence (P28472 whole entry): T4 sequence (P28472 whole entry)
The assay can be described thus: Binding affinity to GABAA alpha-1-beta-3-gamma-2 receptor. Format: protein-complex assay.

For assay [9], the target named is T4, GABA-A receptor; alpha-5/beta-3/gamma-2. The assay can be described thus: Activity at alpha-5-beta-3-gamma-2 GABAA receptor expressed in Xenopus oocytes assessed as inhibition in GABA-induced current by voltage clamp assay. Format: cell-based, Oocyte. The procedure, abridged:
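cRNA-injected Xenopus oocytes (α5, β3 transcripts 0.0065 ng/nL, γ2 0.032 ng/nL; 50 nL), defolliculated after ≥36 h; two-electrode voltage clamp at −60 mV, room temperature, in Xenopus Ringer's pH 7.4. Ligand (1 µM; 0.1% DMSO final) preapplied 30 s, then coapplied with GABA at EC20 until peak; current change versus GABA alone.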

In assay [10] the target is T3, GABA A receptor alpha-4/beta-3/gamma-2. The assay can be described thus: Activity at alpha-4-beta-3-gamma-2 GABAA receptor expressed in Xenopus oocytes assessed as inhibition in GABA-induced current by voltage clamp assay. Format: cell-based, Oocyte. The procedure, abridged:
(§1)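 cRNA for alpha and beta3 subunits (0.0065 ng/nL) plus gamma2 (0.032 ng/nL) injected into Xenopus oocytes, 50 nL each, recorded after ≥36 h. Two-electrode voltage clamp at -60 mV, room temperature, in Xenopus Ringer's pH 7.4. Drug (final 0.1% DMSO) preapplied 30 s, then coapplied with GABA at about EC20 until peak. Current normalized to response without drug.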

Assay [11] has as its target T5, GABA-A receptor; alpha-2/beta-3/gamma-2. The assay can be described thus: Activity at alpha-2-beta-3-gamma-2 GABAA receptor expressed in Xenopus oocytes assessed as inhibition in GABA-induced current by voltage clamp assay. Format: cell-based, Oocyte. The procedure, abridged:
as §1

For assay [12], the target named is T2, GABA-A receptor; alpha-6/beta-3/gamma-2. The assay is described as follows: Activity at alpha-6-beta-3-gamma-2 GABAA receptor expressed in Xenopus oocytes assessed as inhibition in GABA-induced current by voltage clamp assay. Format: cell-based, Oocyte. A digest of the protocol: as §1
Assay [13] addresses T6, GABA-A receptor; alpha-1/beta-3/gamma-2. The assay is described as follows: Activity at GABAA alpha-1-beta-3-gamma-2 receptor expressed in Xenopus oocytes assessed as inhibition of GABA-induced current by voltage clamp assay. The format is cell-based, Oocyte. A digest of the protocol: as §1

T3 sequence (P48169 whole entry, one chain of several): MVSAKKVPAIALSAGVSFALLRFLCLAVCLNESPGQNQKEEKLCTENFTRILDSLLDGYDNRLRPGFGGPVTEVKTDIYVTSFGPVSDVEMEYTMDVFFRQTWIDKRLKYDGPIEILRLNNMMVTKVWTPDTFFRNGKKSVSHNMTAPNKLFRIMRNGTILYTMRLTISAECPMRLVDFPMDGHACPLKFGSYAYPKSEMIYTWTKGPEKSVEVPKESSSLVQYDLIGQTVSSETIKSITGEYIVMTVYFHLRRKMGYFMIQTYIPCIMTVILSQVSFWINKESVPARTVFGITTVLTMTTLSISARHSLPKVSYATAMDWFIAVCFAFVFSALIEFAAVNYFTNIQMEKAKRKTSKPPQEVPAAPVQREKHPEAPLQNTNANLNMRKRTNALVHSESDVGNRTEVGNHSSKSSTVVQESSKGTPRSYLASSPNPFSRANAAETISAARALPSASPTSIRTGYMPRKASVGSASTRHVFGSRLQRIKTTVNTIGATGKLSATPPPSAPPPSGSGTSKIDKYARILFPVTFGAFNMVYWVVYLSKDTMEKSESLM
T2 sequence (Q16445 whole entry, one chain of several): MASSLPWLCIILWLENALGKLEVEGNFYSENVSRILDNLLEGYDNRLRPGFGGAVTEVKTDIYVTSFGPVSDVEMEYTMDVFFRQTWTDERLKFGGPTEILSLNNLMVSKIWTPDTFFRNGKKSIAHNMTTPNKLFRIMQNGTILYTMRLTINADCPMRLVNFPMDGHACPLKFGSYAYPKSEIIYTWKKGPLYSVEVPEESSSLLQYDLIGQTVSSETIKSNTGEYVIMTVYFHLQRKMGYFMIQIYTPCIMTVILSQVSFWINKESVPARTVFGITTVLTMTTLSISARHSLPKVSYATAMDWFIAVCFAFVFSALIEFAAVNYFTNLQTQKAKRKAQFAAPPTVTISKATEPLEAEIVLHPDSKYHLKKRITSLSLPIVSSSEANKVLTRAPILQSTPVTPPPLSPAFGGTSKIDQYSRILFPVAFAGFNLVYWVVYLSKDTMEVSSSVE

Regarding `C#Cc1ccc2c(c1)C(c1ccccc1)=N[C@H](C)c1c(C(=O)OCC)ncn1-2`, the Activity in the assay with Mus musculus [1] is given as 1026. For the same compound, in the assay with Mus musculus [2], the result was Active.
What is called Ki is a measure of affinity in units of concentration, obtained from inhibition or displacement. As to `CN1CC2C(C(=O)OC(C)(C)C)=NCN2c2ccc(C#C[Si](C)(C)C)cc2C1=O` (stereo not drawn), the Ki in assay [3] came out at 255 nM; in assay [4], 58.6 nM; in assay [5], 2.61 nM; in assay [6], 2.61 nM; in [7] it was 143 nM; in assay [8], 197 nM.
In general, EC50 refers to the concentration giving half of the maximal effect. Regarding `C#Cc1ccc2c(c1)C(=O)N(C)Cc1c(C(=O)OC(C)(C)C)ncn1-2`, the EC50 is 9800 nM in assay [9]; 324000 nM in assay [10]; 95500 nM in assay [11]; 51700 nM in [12]; 74400 nM in [13].
